Results on nine compounds are retold here after ChEMBL document CHEMBL4257483, “Design, synthesis and bioactivities of phenithionate analogues or derivatives for anti-schistosomiasis” (Medchemcomm, 2018).

≈ marks a conversion by molar mass, not a printed value. Calls of active or inactive are those of the source. The calls are words filed in the database; no cut-off is given here.

Data set [1] relates to Schistosoma japonicum. The data set can be described thus: Antischistosomal activity against Schistosoma japonicum larva derived from infected mouse assessed as reduction in larva viability after 72 hrs. It counts as functional, organism-based. In short, it runs like this:
(§1)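 Worms perfused with cold heparinised HBSS from mice infected percutaneously with S. japonicum cercariae: larvae at 15 days post-infection (260–280 cercariae), adults at 35 days (120–140 cercariae). Five male and female worms per well in 10% calf serum RPMI 1640 with penicillin, streptomycin and amphotericin B. Preincubated 4 h at 37 °C, 5% CO2, then compounds added and viability recorded over 72 h. IC50 taken at 50% survival. DMSO blank.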

In data set [2] the test system is Schistosoma japonicum. The data set can be described thus: Antischistosomal activity against Schistosoma japonicum imago derived from infected mouse assessed as reduction in imago viability after 72 hrs. It counts as functional, organism-based. In short, it runs like this:
as §1

Data set [3] is described as follows: Lipid/water partition coefficient, log P of the compound. The class given is physicochemical.
A short description of data set [4]: Dissociation constant, pKa of the compound. It counts as physicochemical.
The subject of data set [5] is Schistosoma japonicum. The experiment in a line: Antischistosomal activity against Schistosoma japonicum infected in mouse at 25 mg/kg/day, po treated for 5 days measured after day 1 post last dose by ELISA. It counts as functional, organism-based. The procedure, abridged:
(§2)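 Male mice (20–22 g) infected via abdominal skin with 120–140 S. japonicum cercariae. From day 35 post-infection, dosed orally once daily for 5 days. Venous blood then clotted and centrifuged 15 min at 3500 rpm. Serum tested by triple dot ELISA and scored by spot colour: brown +++, yellow ++, slight yellow +, colourless –. DMSO blank.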

The test system of data set [6] is Schistosoma japonicum. The experiment in a line: Antischistosomal activity against Schistosoma japonicum infected in mouse at 50 mg/kg/day, po treated for 5 days measured after day 1 post last dose by ELISA. It counts as functional, organism-based. The procedure, abridged: as §2
Data set [7] relates to Schistosoma japonicum. The experiment in a line: Antischistosomal activity against Schistosoma japonicum infected in mouse at 25 mg/kg/day, po treated for 5 days measured after day 2 post last dose by ELISA. The class given is functional, organism-based. In short, it runs like this: as §2
Data set [8] has as its system Schistosoma japonicum. The experiment in a line: Antischistosomal activity against Schistosoma japonicum infected in mouse at 25 mg/kg/day, po treated for 5 days measured after day 3 post last dose by ELISA. The class given is functional, organism-based. In short, it runs like this:
as §2

Data set [9] concerns Schistosoma japonicum. The experiment in a line: Antischistosomal activity against Schistosoma japonicum infected in mouse at 25 mg/kg/day, po treated for 5 days measured after day 4 post last dose by ELISA. It counts as functional, organism-based. The procedure, abridged: as §2
Data set [10] deals with Schistosoma japonicum. The experiment in a line: Antischistosomal activity against Schistosoma japonicum infected in mouse at 25 mg/kg/day, po treated for 5 days measured after day 5 post last dose by ELISA. It counts as functional, organism-based. The procedure, abridged: as §2
The test system of data set [11] is Schistosoma japonicum. The experiment in a line: Antischistosomal activity against Schistosoma japonicum infected in mouse at 25 mg/kg/day, po treated for 5 days measured after day 6 post last dose by ELISA. It counts as functional, organism-based. In short, it runs like this:
as §2

The subject of data set [12] is Schistosoma japonicum. The data set can be described thus: Antischistosomal activity against Schistosoma japonicum infected in mouse at 25 mg/kg/day, po treated for 5 days measured after day 7 post last dose by ELISA. It counts as functional, organism-based. The procedure, abridged: as §2
Data set [13] has as its system Schistosoma japonicum. The experiment in a line: Antischistosomal activity against Schistosoma japonicum infected in mouse at 25 mg/kg/day, po treated for 5 days measured after day 8 post last dose by ELISA. It counts as functional, organism-based. In short, it runs like this:
as §2

In data set [14] the test system is Schistosoma japonicum. The experiment in a line: Antischistosomal activity against Schistosoma japonicum infected in mouse at 25 mg/kg/day, po treated for 5 days measured after day 9 post last dose by ELISA. It counts as functional, organism-based. The procedure, abridged: as §2
Data set [15] in a line: Acute toxicity in po dosed mouse infected with Schistosoma japonicum treated for 5 days. The class given is organism-based. The following applies: in vivo.
Data set [16] deals with Schistosoma japonicum. The experiment in a line: Antischistosomal activity against Schistosoma japonicum imago derived from infected mouse at 20 ug/ml after 72 hrs. The class given is functional, organism-based. The procedure, abridged: as §1
A further data set relates to Schistosoma haematobium. The experiment in a line: Antischistosomal activity against Schistosoma haematobium imago derived from infected mouse at 20 ug/ml after 72 hrs. The class given is functional, organism-based.
For another data set, the system named is Schistosoma mansoni. The data set can be described thus: Antischistosomal activity against Schistosoma mansoni imago derived from infected mouse at 20 ug/ml after 72 hrs. The class given is functional, organism-based.
Data set [17] concerns Schistosoma japonicum. The experiment in a line: Antischistosomal activity against Schistosoma japonicum infected in mouse at 50 mg/kg/day, po treated for 5 days measured after day 2 post last dose by ELISA. The class given is functional, organism-based. The procedure, abridged: as §2
In data set [18] the test system is Schistosoma japonicum. The data set can be described thus: Antischistosomal activity against Schistosoma japonicum infected in mouse at 50 mg/kg/day, po treated for 5 days measured after day 3 post last dose by ELISA. The class given is functional, organism-based. The procedure, abridged: as §2
The subject of data set [19] is Schistosoma japonicum. The experiment in a line: Antischistosomal activity against Schistosoma japonicum infected in mouse at 50 mg/kg/day, po treated for 5 days measured after day 4 post last dose by ELISA. The class given is functional, organism-based. In short, it runs like this: as §2
Data set [20] concerns Schistosoma japonicum. The experiment in a line: Antischistosomal activity against Schistosoma japonicum infected in mouse at 50 mg/kg/day, po treated for 5 days measured after day 6 post last dose by ELISA. It counts as functional, organism-based. In short, it runs like this: as §2
Data set [21] has as its system Schistosoma japonicum. The data set can be described thus: Antischistosomal activity against Schistosoma japonicum infected in mouse at 50 mg/kg/day, po treated for 5 days measured after day 7 post last dose by ELISA. The class given is functional, organism-based. The procedure, abridged:
as §2

Data set [22] relates to Schistosoma japonicum. The data set can be described thus: Antischistosomal activity against Schistosoma japonicum infected in mouse at 50 mg/kg/day, po treated for 5 days measured after day 8 post last dose by ELISA. The class given is functional, organism-based. In short, it runs like this:
as §2

For data set [23], the system named is Schistosoma japonicum. The experiment in a line: Antischistosomal activity against Schistosoma japonicum infected in mouse at 50 mg/kg/day, po treated for 5 days measured after day 9 post last dose by ELISA. It counts as functional, organism-based. The procedure, abridged:
as §2

In the case of `CC(=O)Nc1ccc(OC(=S)Nc2ccc(Nc3ccc(C(Cl)(Cl)Cl)cc3)cc2)cc1`, the IC50 in the data set on Schistosoma japonicum [1] was determined as 11.6 µg/mL (≈ 23.4 µM); in the data set on Schistosoma japonicum [2], 20.1 µg/mL (≈ 40.6 µM). Moreover, the logP in data set [3] was 6.07. The same compound displayed a pKa in data set [4] of 9.01.

For `O=[N+]([O-])c1ccc(Nc2ccc(NC(=S)Oc3ccccc3)cc2)cc1`, the IC50 in the data set on Schistosoma japonicum [1] stood at 6.53 µg/mL (≈ 17.9 µM); with Schistosoma japonicum [2], 8.21 µg/mL (≈ 22.5 µM). Besides, the result with Schistosoma japonicum [5], in the data set on Schistosoma japonicum [6], with Schistosoma japonicum [7], in the data set with Schistosoma japonicum [8], in the data set with Schistosoma japonicum [9] and in the data set with Schistosoma japonicum [10] was Active. Also, the outcome in the data set with Schistosoma japonicum [11], in the data set on Schistosoma japonicum [12], in the data set on Schistosoma japonicum [13] and in the data set on Schistosoma japonicum [14] was Active. The compound also came in with an LD50 at 120 h in [15] of 310 mg/kg.

For `CC(=O)Nc1ccc(OC(=S)Nc2ccc(Oc3ccc(C(Cl)(Cl)Cl)cc3)cc2)cc1`, the results for the IC50 in the data set on Schistosoma japonicum [1] and in the data set on Schistosoma japonicum [2] were 10.2 µg/mL (≈ 20.6 µM) and 18.3 µg/mL (≈ 36.9 µM), respectively. Also, the logP in data set [3] was determined as 6.16. This compound gave a pKa in data set [4] of 9.02.

`CC(=O)Nc1ccc(OC(=S)Nc2ccc(Oc3ccc(C(F)(F)F)cc3)cc2)cc1`: the figures for the IC50 in the data set with Schistosoma japonicum [1] and in the data set with Schistosoma japonicum [2] were 10.4 µg/mL (≈ 23.2 µM) and 17.3 µg/mL (≈ 38.7 µM), respectively. The compound further had a logP in data set [3] of 5.41. In data set [4], this compound returned a pKa of 9.03.

Consider `Oc1ccc(OC(=S)Nc2ccc(Oc3ccc(C(Cl)(Cl)Cl)cc3)cc2)cc1`, for which the IC50 in the data set with Schistosoma japonicum [1] worked out at 7.98 µg/mL (≈ 17.5 µM); in the data set with Schistosoma japonicum [2], 13.5 µg/mL (≈ 29.8 µM). In addition, the result in the data set with Schistosoma japonicum [16], in the data set on Schistosoma japonicum [5], with Schistosoma japonicum [6], in the data set on Schistosoma japonicum [7], with Schistosoma japonicum [17] and in the data set on Schistosoma japonicum [8] was Active. Moreover, the outcome with Schistosoma japonicum [18], in the data set on Schistosoma japonicum [9], in the data set on Schistosoma japonicum [19], with Schistosoma japonicum [10], in the data set with Schistosoma japonicum [11] and in the data set with Schistosoma japonicum [20] was Active. The result in the data set on Schistosoma japonicum [21], in the data set with Schistosoma japonicum [22] and in the data set with Schistosoma japonicum [23] was Active. Also, the result with Schistosoma haematobium, in the data set on Schistosoma mansoni, in the data set with Schistosoma japonicum [12], in the data set with Schistosoma japonicum [13] and in the data set on Schistosoma japonicum [14] was inactive. Moreover, the logP in [3] was found to be 6.84. The same compound yielded a pKa in [4] of 9.24. For the same compound, the LD50 at 120 h in [15] was above 500 mg/kg.

For `CC(=O)Nc1ccc(OC(=S)Nc2ccc(Nc3ccc([N+](=O)[O-])cc3)cc2)cc1`, the IC50 is 8.22 µg/mL (≈ 19.5 µM) in the data set with Schistosoma japonicum [1] and 15.2 µg/mL (≈ 36 µM) in the data set on Schistosoma japonicum [2]. In data set [3], this compound registered a logP of 4.32. The compound also showed a pKa in [4] of 9.04.

Consider `CC(=O)Nc1ccc(OC(=S)Nc2ccc(Sc3ccc(C(Cl)(Cl)Cl)cc3)cc2)cc1`, for which the IC50 turned out to be 23.5 µg/mL (≈ 46 µM) in the data set on Schistosoma japonicum [1] and 40.4 µg/mL (≈ 78.9 µM) in the data set with Schistosoma japonicum [2]. In addition, the logP in [3] came out at 6.71. Further, the pKa in data set [4] amounted to 9.01.

As for `CC(=O)Nc1ccc(OC(=S)Nc2ccc(Oc3ccc([N+](=O)[O-])cc3)cc2)cc1`, the IC50 in the data set on Schistosoma japonicum [1] was 8.24 µg/mL (≈ 19.5 µM); in the data set with Schistosoma japonicum [2] it was 14.1 µg/mL (≈ 33.3 µM). In addition, in data set [3], the logP stood at 4.81. Further, in [4], the pKa was determined as 9.04.

Turning to `Oc1ccc(OC(=S)Nc2ccc(Sc3ccc(C(F)(F)F)cc3)cc2)cc1`, the IC50 was found to be 16.6 µg/mL (≈ 39.3 µM) in the data set with Schistosoma japonicum [1] and 31.9 µg/mL (≈ 75.6 µM) in the data set with Schistosoma japonicum [2]. In data set [3], the logP amounted to 6.66. The pKa in data set [4] came to 9.22.
